The text below walks through data of ChEMBL document CHEMBL1152380, “The synthesis and biological evaluation of a novel series of C7 non-basic substituted fluoroquinolones as antibacterial agents” (2009).

Common to all, as to format: functional
In assay [1] the test system is Streptococcus pneumoniae. Put plainly: Antibacterial activity against multidrug-resistant Streptococcus pneumoniae clinical isolates by microbroth dilution technique. As to conditions: Streptococcus pneumoniae; read-out: MIC.
For a further assay, the system named is Escherichia coli. As to the kind of experiment: Antibacterial activity against Escherichia coli ATCC 25922 by microbroth dilution technique. As to conditions: Escherichia coli, ATCC 25922; read-out: MIC. The method in brief:
(§1)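 MIC, taken as the lowest drug concentration that prevents visible growth, determined by broth microdilution following the National Committee for Clinical and Laboratory Standards method. Strains were reference strains from the American Type Culture Collection or clinical isolates from the hospital culture collection.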

Assay [2] concerns Staphylococcus aureus. Put plainly: Antibacterial activity against multidrug-resistant Staphylococcus aureus clinical isolates by microbroth dilution technique.
The subject of assay [3] is Pseudomonas aeruginosa. As to the kind of experiment: Antibacterial activity against multidrug-resistant Pseudomonas aeruginosa clinical isolates by microbroth dilution technique.
Assay [4] relates to Staphylococcus aureus. Put plainly: Antibacterial activity against Staphylococcus aureus ATCC 25923 by microbroth dilution technique. The method in brief:
as §1

A further assay concerns Enterococcus faecalis. Put plainly: Antibacterial activity against Enterococcus faecalis ATCC 29212 by microbroth dilution technique. The gist of the method: as §1
In assay [5] the test system is Staphylococcus epidermidis. As to the kind of experiment: Antibacterial activity against Staphylococcus epidermidis ATCC 12228 by microbroth dilution technique. The gist of the method:
as §1

The test system of assay [6] is Streptococcus pneumoniae. As to the kind of experiment: Antibacterial activity against Streptococcus pneumoniae ATCC 49619 by microbroth dilution technique. The method in brief: (§2)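 Broth microdilution run to the National Committee for Clinical and Laboratory Standards method. MIC is taken as the lowest drug concentration that prevents visible bacterial growth. Strains were clinical isolates from a hospital culture collection or ATCC reference strains.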

In assay [7] the test system is Pseudomonas aeruginosa. As to the kind of experiment: Antibacterial activity against Pseudomonas aeruginosa ATCC 27853 by microbroth dilution technique. Conditions: Pseudomonas aeruginosa, ATCC 27853; read-out: MIC. The gist of the method: as §2
The mark [8] stands for this setting: Pseudomonas aeruginosa, read-out: MIC.
Where [9] appears, read: Staphylococcus aureus, ATCC 25923, read-out: MIC.
[10] abbreviates: Enterococcus faecalis, ATCC 29212, read-out: MIC.
Setting [11] is: Staphylococcus epidermidis, ATCC 12228, read-out: MIC.
Where [12] appears, read: Streptococcus pneumoniae, ATCC 49619, read-out: MIC.

Values after ≈ are worked out from the molar mass of the structure shown. Bounds are passed on as bounds.

In the case of `CC(C)(C)OC(=O)N1CC2CC1CN2c1nc2c(cc1F)c(=O)c(C(=O)O)cn2C1CC1` (stereo not drawn), the MIC was 0.5 mg/L (≈ 1.12 µM) in the assay with Streptococcus pneumoniae [1]; 4 mg/L (≈ 9 µM) in the assay with Escherichia coli; more than 32 mg/L in the assay with Staphylococcus aureus [2]; 32 mg/L (≈ 72 µM) in the assay on Pseudomonas aeruginosa [3] (setting [8]); 0.25 mg/L (≈ 0.562 µM) with Staphylococcus aureus [4] (setting [9]); 0.5 mg/L (≈ 1.12 µM) with Enterococcus faecalis (setting [10]). Also, the results for the MIC (in assay [5] (setting [11]); in the assay on Streptococcus pneumoniae [6] (setting [12]); in the assay on Pseudomonas aeruginosa [7]) were 4 mg/L (≈ 9 µM), 2 mg/L (≈ 4.5 µM) and 32 mg/L (≈ 72 µM), respectively.
In the case of `O=C(O)c1cn(C2CC2)c2cc(N3CCNCC3)c(F)cc2c1=O` [CIPROFLOXACIN], the minimum inhibitory concentration (MIC) (in the assay with Enterococcus faecalis (setting [10]); in assay [5] (setting [11])) was 0.5 mg/L (≈ 1.51 µM) throughout.
Take `O=C(O)c1cn(C2CC2)c2nc(N3CC4CC3CS4)c(F)cc2c1=O` (stereo not drawn): the MIC in the assay with Streptococcus pneumoniae [1] is 0.031 mg/L (≈ 0.0858 µM); in the assay on Escherichia coli it was 0.125 mg/L (≈ 0.346 µM); in the assay with Staphylococcus aureus [2] it was more than 32 mg/L; in the assay with Pseudomonas aeruginosa [3] (setting [8]) it was 32 mg/L (≈ 88.5 µM); in the assay with Staphylococcus aureus [4] (setting [9]), 0.016 mg/L (≈ 0.0443 µM); with Enterococcus faecalis (setting [10]), 0.125 mg/L (≈ 0.346 µM). For the same molecule, the MIC in assay [5] (setting [11]) amounted to 0.125 mg/L (≈ 0.346 µM); in the assay with Streptococcus pneumoniae [6] (setting [12]), 0.031 mg/L (≈ 0.0858 µM); in the assay with Pseudomonas aeruginosa [7], 2 mg/L (≈ 5.53 µM).
Regarding `C[C@H](O)[C@@H]1C[C@@H](O)CN1c1nc2c(cc1F)c(=O)c(C(=O)O)cn2C1CC1`, the MIC was 2 mg/L (≈ 5.3 µM) with Streptococcus pneumoniae [1]; 8 mg/L (≈ 21.2 µM) in the assay with Escherichia coli; more than 32 mg/L in the assay with Staphylococcus aureus [2]; 32 mg/L (≈ 84.8 µM) in the assay with Pseudomonas aeruginosa [3] (setting [8]); 16 mg/L (≈ 42.4 µM) in the assay on Staphylococcus aureus [4] (setting [9]); 4 mg/L (≈ 10.6 µM) in the assay on Enterococcus faecalis (setting [10]). The MIC came to 32 mg/L (≈ 84.8 µM) in assay [5] (setting [11]), 1 mg/L (≈ 2.65 µM) with Streptococcus pneumoniae [6] (setting [12]) and 32 mg/L (≈ 84.8 µM) in the assay on Pseudomonas aeruginosa [7].
For the molecule `C[C@@H](O)[C@@H]1C[C@@H](O)CN1c1nc2c(cc1F)c(=O)c(C(=O)O)cn2C1CC1`, the MIC in the assay with Streptococcus pneumoniae [1] is 8 mg/L (≈ 21.2 µM); in the assay on Escherichia coli, 16 mg/L (≈ 42.4 µM); against Staphylococcus aureus [2], more than 32 mg/L; in the assay with Pseudomonas aeruginosa [3] (setting [8]), 32 mg/L (≈ 84.8 µM); in the assay with Staphylococcus aureus [4] (setting [9]), 32 mg/L (≈ 84.8 µM); with Enterococcus faecalis (setting [10]) it was 2 mg/L (≈ 5.3 µM). Moreover, the minimum inhibitory concentration (MIC) is more than 32 mg/L in assay [5] (setting [11]), 2 mg/L (≈ 5.3 µM) in the assay with Streptococcus pneumoniae [6] (setting [12]) and 32 mg/L (≈ 84.8 µM) in the assay with Pseudomonas aeruginosa [7].
For the molecule `CN[C@H](CC(C)C)C(=O)N[C@H]1C(=O)N[C@@H](CC(N)=O)C(=O)N[C@H]2C(=O)N[C@H]3C(=O)N[C@H](C(=O)N[C@H](C(=O)O)c4cc(O)cc(O)c4-c4cc3ccc4O)[C@H](O)c3ccc(c(Cl)c3)Oc3cc2cc(c3O[C@@H]2O[C@H](CO)[C@@H](O)[C@H](O)[C@H]2O[C@H]2C[C@](C)(N)[C@H](O)[C@H](C)O2)Oc2ccc(cc2Cl)[C@H]1O` [VANCOMYCIN], the MIC with Streptococcus pneumoniae [1] amounted to 2 mg/L (≈ 1.38 µM); in the assay with Enterococcus faecalis (setting [10]) it was 0.5 mg/L (≈ 0.345 µM); in the assay with Streptococcus pneumoniae [6] (setting [12]), 1 mg/L (≈ 0.69 µM).
With `O=C(O)c1cn(C2CC2)c2nc(N3CC4CC3CS4(=O)=O)c(F)cc2c1=O` (stereo not drawn), the minimum inhibitory concentration (MIC) in the assay on Streptococcus pneumoniae [1] is 0.031 mg/L (≈ 0.0788 µM); with Escherichia coli, 0.125 mg/L (≈ 0.318 µM); in the assay on Staphylococcus aureus [2] it was more than 32 mg/L; in the assay with Pseudomonas aeruginosa [3] (setting [8]), 32 mg/L (≈ 81.3 µM); in the assay on Staphylococcus aureus [4] (setting [9]), 0.016 mg/L (≈ 0.0407 µM); in the assay on Enterococcus faecalis (setting [10]), 0.063 mg/L (≈ 0.16 µM). The MIC in [5] (setting [11]) is 0.5 mg/L (≈ 1.27 µM); in the assay on Streptococcus pneumoniae [6] (setting [12]), 0.063 mg/L (≈ 0.16 µM); in the assay on Pseudomonas aeruginosa [7], 8 mg/L (≈ 20.3 µM).
`O=C(O)c1cn(C2CC2)c2nc(N3CCC[C@H]3Cn3cc(CO)nn3)c(F)cc2c1=O`: the minimal inhibitory concentration (MIC) in the assay on Streptococcus pneumoniae [1] is 4 mg/L (≈ 9.34 µM); with Escherichia coli, 32 mg/L (≈ 74.7 µM); in the assay with Staphylococcus aureus [2], more than 32 mg/L; in the assay on Pseudomonas aeruginosa [3] (setting [8]), 32 mg/L (≈ 74.7 µM); with Staphylococcus aureus [4] (setting [9]), 32 mg/L (≈ 74.7 µM); with Enterococcus faecalis (setting [10]), 4 mg/L (≈ 9.34 µM). In addition, the MIC in assay [5] (setting [11]) was 32 mg/L (≈ 74.7 µM); in the assay on Streptococcus pneumoniae [6] (setting [12]) it was 8 mg/L (≈ 18.7 µM); in the assay with Pseudomonas aeruginosa [7] it was 32 mg/L (≈ 74.7 µM).
For the molecule `O=C(O)c1cn(C2CC2)c2nc(N3CC4CC3C[S+]4[O-])c(F)cc2c1=O` (stereo in doubt; 6.28), the minimum inhibitory concentration (MIC) in the assay with Streptococcus pneumoniae [1] is 0.25 mg/L (≈ 0.662 µM); in the assay on Escherichia coli, 1 mg/L (≈ 2.65 µM); against Staphylococcus aureus [2], more than 32 mg/L; in the assay on Pseudomonas aeruginosa [3], 32 mg/L (≈ 84.8 µM); in the assay with Staphylococcus aureus [4], 4 mg/L (≈ 10.6 µM); with Enterococcus faecalis, 1 mg/L (≈ 2.65 µM). Further, the minimum inhibitory concentration (MIC) amounted to 4 mg/L (≈ 10.6 µM) in assay [5], 0.5 mg/L (≈ 1.32 µM) in the assay on Streptococcus pneumoniae [6] and 32 mg/L (≈ 84.8 µM) with Pseudomonas aeruginosa [7].
